ChEMBL document CHEMBL1138547, “Synthesis, biological evaluation and 2D-QSAR analysis of benzoxazoles as antimicrobial agents” (2009)
Values after ≈ are worked out from the molar mass of the structure shown.

Key:
Assay type in all cases: functional
[1] = system: Klebsiella pneumoniae; test: Antimicrobial activity against Klebsiella pneumoniae RSHM 574 after 24 hrs; conditions: RSHM 574, 24 h
Outline: (§1)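 MIC by twofold serial dilution in Mueller-Hinton broth (MHB); MHB also used to dilute the bacterial suspension. Wells held 10^3 cfu/ml bacteria after inoculation. Controls: 80% DMSO, 20% EtOH, methanol, DMSO, PBS, organism alone and medium alone. Triplicate in each run. MIC taken as the lowest concentration completely inhibiting macroscopic growth.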

[2] = system: Klebsiella pneumoniae; test: Antimicrobial activity against multidrug-resistant Klebsiella pneumoniae after 24 hrs
Outline: (§2)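 Twofold serial broth dilution in Mueller-Hinton broth. MHB was used both to dilute the bacterial suspension and for the twofold compound dilutions, giving 10^3 cfu/ml bacteria per well after inoculation. Solvent, medium and organism-only wells served as controls. Each organism was run in triplicate.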

[3] = system: Escherichia coli; test: Antimicrobial activity against Escherichia coli ATCC 25922 after 24 hrs; conditions: ATCC 25922, 24 h; outline: as §1
[4] = system: Escherichia coli; test: Antimicrobial activity against multidrug-resistant Escherichia coli after 24 hrs; outline: as §2
[5] = system: Pseudomonas aeruginosa; test: Antimicrobial activity against Pseudomonas aeruginosa ATCC […] after 24 hrs; outline: as §1
[6] = system: Bacillus subtilis; test: Antimicrobial activity against Bacillus subtilis ATCC 6633 after 24 hrs; conditions: for MIC: Bacillus subtilis, ATCC 6633, 24 h; outline: as §1
[7] = system: Bacillus subtilis; test: Antimicrobial activity against ceftriazone-resistant Bacillus subtilis after 24 hrs; outline: as §2
[8] = system: Staphylococcus aureus; test: Antimicrobial activity against Staphylococcus aureus ATCC 25923 after 24 hrs; conditions: ATCC 25923, 24 h; outline: as §2
[9] = system: Staphylococcus aureus; test: Antimicrobial activity against multidrug-resistant Staphylococcus aureus after 24 hrs; outline: as §2
[10] = system: Candida albicans; test: Antimicrobial activity against Candida albicans ATCC 10231 after 24 to 48 hrs
Outline: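 Twofold serial dilution following CLSI M27-A. Yeast suspension made at 10^4 cfu/ml by diluting a fresh culture at McFarland 0.5 (10^6 cfu/ml). Inoculated into the diluted compound, incubated at 35 °C in a humid chamber, read after 48 h. Triplicate in each run. MIC is the lowest concentration completely inhibiting macroscopic growth.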

[11] = system: Candida albicans; test: Antimicrobial activity against multidrug-resistant Candida albicans isolates after 24 to 48 hrs
Outline: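 Yeast broth microdilution following CLSI M27-A, with Sabouraud dextrose medium noted for antifungal assays. Fresh cultures at McFarland 0.5 (10^6 cfu/ml) were diluted to 10^4 cfu/ml and inoculated into twofold compound dilutions. Trays were incubated at 35 °C in a humid chamber and read at 48 h, in triplicate. MIC was the lowest concentration giving complete macroscopic growth inhibition.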

Row | Structure (SMILES) | MIC [1] [µg/mL] | MIC [2] [µg/mL] | MIC [3] [µg/mL] | MIC [4] [µg/mL] | MIC [5] [µg/mL] | log(1/C) [6] | MIC [6] [µg/mL] | MIC [7] [µg/mL] | MIC [8] [µg/mL] | MIC [9] [µg/mL] | MIC [10] [µg/mL] | MIC [11] [µg/mL]
1 | O=[N+]([O-])c1ccc2oc(-c3ccc(F)cc3)nc2c1 | 50 (≈ 194 µM) | 100 (≈ 387 µM) | 50 (≈ 194 µM) | 100 (≈ 387 µM) | 50 (≈ 194 µM) | 3.713 | 50 (≈ 194 µM) | 25 (≈ 96.8 µM) | 100 (≈ 387 µM) | 100 (≈ 387 µM) | 50 (≈ 194 µM) | 100 (≈ 387 µM)
2 | O=[N+]([O-])c1ccc2oc(Cc3ccc(F)cc3)nc2c1 | 50 (≈ 184 µM) | 100 (≈ 367 µM) | 50 (≈ 184 µM) | 50 (≈ 184 µM) | 25 (≈ 91.8 µM) | 4.338 | 12.5 (≈ 45.9 µM) | 50 (≈ 184 µM) | 100 (≈ 367 µM) | 100 (≈ 367 µM) | 100 (≈ 367 µM) | 50 (≈ 184 µM)
3 | Nc1ccc2nc(Cc3ccc(Br)cc3)oc2c1 | 50 (≈ 165 µM) | 100 (≈ 330 µM) | 50 (≈ 165 µM) | 100 (≈ 330 µM) | 50 (≈ 165 µM) | 4.084 | 25 (≈ 82.5 µM) | 50 (≈ 165 µM) | 100 (≈ 330 µM) | 100 (≈ 330 µM) | 50 (≈ 165 µM) | 100 (≈ 330 µM)
4 | CCc1ccc(-c2nc3ccc([N+](=O)[O-])cc3o2)cc1 | 50 (≈ 186 µM) | 100 (≈ 373 µM) | 50 (≈ 186 µM) | 100 (≈ 373 µM) | 50 (≈ 186 µM) | 3.73 | 50 (≈ 186 µM) | 25 (≈ 93.2 µM) | 100 (≈ 373 µM) | 100 (≈ 373 µM) | 50 (≈ 186 µM) | 100 (≈ 373 µM)
5 | Nc1ccc2oc(-c3ccc(F)cc3)nc2c1 | 50 (≈ 219 µM) | 100 (≈ 438 µM) | 50 (≈ 219 µM) | 100 (≈ 438 µM) | 50 (≈ 219 µM) | 3.96 | 25 (≈ 110 µM) | 50 (≈ 219 µM) | 50 (≈ 219 µM) | 100 (≈ 438 µM) | 50 (≈ 219 µM) | 50 (≈ 219 µM)
6 | O=[N+]([O-])c1ccc2nc(Cc3ccc(F)cc3)oc2c1 | 50 (≈ 184 µM) | 100 (≈ 367 µM) | 50 (≈ 184 µM) | 50 (≈ 184 µM) | 50 (≈ 184 µM) | 4.338 | 12.5 (≈ 45.9 µM) | 100 (≈ 367 µM) | 100 (≈ 367 µM) | 100 (≈ 367 µM) | 100 (≈ 367 µM) | 50 (≈ 184 µM)
7 | O=[N+]([O-])c1ccc2nc(Cc3ccc(Cl)cc3)oc2c1 | 50 (≈ 173 µM) | 100 (≈ 346 µM) | 50 (≈ 173 µM) | 100 (≈ 346 µM) | 25 (≈ 86.6 µM) | 4.364 | 12.5 (≈ 43.3 µM) | 25 (≈ 86.6 µM) | 200 (≈ 693 µM) | 100 (≈ 346 µM) | 100 (≈ 346 µM) | 50 (≈ 173 µM)
8 | O=[N+]([O-])c1ccc2nc(-c3ccc(F)cc3)oc2c1 | 50 (≈ 194 µM) | 100 (≈ 387 µM) | 50 (≈ 194 µM) | 100 (≈ 387 µM) | 50 (≈ 194 µM) | 3.713 | 50 (≈ 194 µM) | 25 (≈ 96.8 µM) | 100 (≈ 387 µM) | 100 (≈ 387 µM) | 50 (≈ 194 µM) | 100 (≈ 387 µM)
9 | Nc1ccc2nc(Cc3ccc(F)cc3)oc2c1 | 50 (≈ 206 µM) | 100 (≈ 413 µM) | 50 (≈ 206 µM) | 50 (≈ 206 µM) | 25 (≈ 103 µM) | 3.685 | 50 (≈ 206 µM) | 50 (≈ 206 µM) | 100 (≈ 413 µM) | 100 (≈ 413 µM) | 50 (≈ 206 µM) | 50 (≈ 206 µM)
10 | O=[N+]([O-])c1ccc2oc(-c3ccccc3)nc2c1 | 50 (≈ 208 µM) | 100 (≈ 416 µM) | 50 (≈ 208 µM) | 50 (≈ 208 µM) | 25 (≈ 104 µM) | 4.284 | 12.5 (≈ 52 µM) | 25 (≈ 104 µM) | 200 (≈ 833 µM) | 400 (≈ 1670 µM) | 100 (≈ 416 µM) | 50 (≈ 208 µM)
11 | Nc1ccc2oc(Cc3ccc(F)cc3)nc2c1 | 50 (≈ 206 µM) | 100 (≈ 413 µM) | 50 (≈ 206 µM) | 25 (≈ 103 µM) | 50 (≈ 206 µM) | 3.685 | 50 (≈ 206 µM) | 50 (≈ 206 µM) | 200 (≈ 826 µM) | 100 (≈ 413 µM) | 100 (≈ 413 µM) | 50 (≈ 206 µM)
12 | Nc1ccc2nc(Cc3ccc(Cl)cc3)oc2c1 | 50 (≈ 193 µM) | 100 (≈ 387 µM) | 50 (≈ 193 µM) | 100 (≈ 387 µM) | 25 (≈ 96.6 µM) | 4.32 | 12.5 (≈ 48.3 µM) | 25 (≈ 96.6 µM) | 100 (≈ 387 µM) | 100 (≈ 387 µM) | 50 (≈ 193 µM) | 50 (≈ 193 µM)
13 | O=[N+]([O-])c1ccc2nc(-c3ccccc3)oc2c1 | 50 (≈ 208 µM) | 100 (≈ 416 µM) | 50 (≈ 208 µM) | 25 (≈ 104 µM) | 50 (≈ 208 µM) | 3.983 | 25 (≈ 104 µM) | 25 (≈ 104 µM) | 200 (≈ 833 µM) | 100 (≈ 416 µM) | 100 (≈ 416 µM) | 50 (≈ 208 µM)
14 | Nc1ccc2nc(-c3ccc(Br)cc3)oc2c1 | 50 (≈ 173 µM) | 100 (≈ 346 µM) | 50 (≈ 173 µM) | 50 (≈ 173 µM) | 50 (≈ 173 µM) | 4.063 | 25 (≈ 86.5 µM) | 25 (≈ 86.5 µM) | 100 (≈ 346 µM) | 100 (≈ 346 µM) | 100 (≈ 346 µM) | 50 (≈ 173 µM)
15 | Cc1ccc(Cc2nc3cc([N+](=O)[O-])ccc3o2)cc1 | 50 (≈ 186 µM) | 50 (≈ 186 µM) | 50 (≈ 186 µM) | 50 (≈ 186 µM) | 50 (≈ 186 µM) | 3.73 | 50 (≈ 186 µM) | 50 (≈ 186 µM) | 50 (≈ 186 µM) | 50 (≈ 186 µM) | 50 (≈ 186 µM) | 25 (≈ 93.2 µM)
16 | CCc1ccc(-c2nc3cc([N+](=O)[O-])ccc3o2)cc1 | 50 (≈ 186 µM) | 100 (≈ 373 µM) | 50 (≈ 186 µM) | 100 (≈ 373 µM) | 50 (≈ 186 µM) | 3.73 | 50 (≈ 186 µM) | 25 (≈ 93.2 µM) | 100 (≈ 373 µM) | 100 (≈ 373 µM) | 50 (≈ 186 µM) | 100 (≈ 373 µM)
17 | CC(C)(C)c1ccc(-c2nc3ccc(N)cc3o2)cc1 | 50 (≈ 188 µM) | 100 (≈ 375 µM) | 50 (≈ 188 µM) | 100 (≈ 375 µM) | 25 (≈ 93.9 µM) | 4.027 | 25 (≈ 93.9 µM) | 25 (≈ 93.9 µM) | 100 (≈ 375 µM) | 100 (≈ 375 µM) | 50 (≈ 188 µM) | 50 (≈ 188 µM)
